Measured values taken from ChEMBL document CHEMBL4043297, “Synthesis and Structure-Activity Relationships of the Novel Antimalarials 5-Pyridinyl-4(1 H)-Pyridones” (J Med Chem, 2018).

Columns and labels:
Plasmodium falciparum = experiment: Antimalarial activity against Plasmodium falciparum 3D7A infected in human RBC after 48 hrs by [3H]-hypoxanthine incorporation assay; assay type: functional
serum albumin = serum albumin (Homo sapiens, UniProt P02768); experiment: Binding affinity to human serum albumin by HPLC method; assay type: ADME; details: read-out: PB (converted)
Chain of serum albumin (P02768 whole entry): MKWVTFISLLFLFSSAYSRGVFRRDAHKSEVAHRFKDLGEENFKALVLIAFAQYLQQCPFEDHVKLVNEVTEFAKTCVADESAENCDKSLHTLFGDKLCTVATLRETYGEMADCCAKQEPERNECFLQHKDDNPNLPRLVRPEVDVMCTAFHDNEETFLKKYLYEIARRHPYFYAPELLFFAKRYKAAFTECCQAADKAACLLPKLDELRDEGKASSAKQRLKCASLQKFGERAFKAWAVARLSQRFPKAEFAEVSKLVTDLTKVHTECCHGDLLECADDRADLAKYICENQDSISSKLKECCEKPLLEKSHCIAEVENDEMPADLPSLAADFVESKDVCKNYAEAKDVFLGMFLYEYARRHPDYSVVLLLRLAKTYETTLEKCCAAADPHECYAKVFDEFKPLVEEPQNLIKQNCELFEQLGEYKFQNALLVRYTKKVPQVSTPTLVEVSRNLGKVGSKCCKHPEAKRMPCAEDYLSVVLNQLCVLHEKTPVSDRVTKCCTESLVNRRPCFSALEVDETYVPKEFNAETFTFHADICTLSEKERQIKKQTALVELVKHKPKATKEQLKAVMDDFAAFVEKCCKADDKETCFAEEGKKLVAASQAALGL

[1] = Volume of distribution in CD1 mouse at 0.17 mg/kg, iv as bolus dose by LC-MS/MS method; assay type: ADME, organism-based; details: in vivo
Procedure, shortened: (§1)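 Specific pathogen-free female CD1 (Hsd:ICR) mice, 8–10 weeks old, housed in the institutional animal facility. Each compound was given intravenously at a low dose and orally at a higher dose. Vd, clearance, t1/2, Cmax, Tmax, AUC0-t, AUC∞ and %F were derived from plasma exposure after each route.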

[2] = Clearance in CD1 mouse at 0.17 mg/kg, iv as bolus dose by LC-MS/MS method; assay type: ADME, organism-based; details: in vivo
Procedure, shortened: (§2)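 Specific pathogen-free female CD1 (Hsd:ICR) mice, 8 to 10 weeks old. Each compound was given as an intravenous dose and an oral dose at the levels listed. Parameters reported: Vd, clearance, t1/2, Cmax, Tmax, AUC0-t, AUC∞ and %F.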

[3] = Half life in CD1 mouse at 0.17 mg/kg, iv as bolus dose by LC-MS/MS method; assay type: ADME, organism-based; details: in vivo; procedure, shortened: as §2
[4] = Cmax in CD1 mouse at 10.757 mg/kg administered via oral gavage by LC-MS/MS method; assay type: ADME, organism-based; parameters: dose 10.757 mg/kg, route oral; details: in vivo, 10.76 mg/kg; procedure, shortened: as §2
[5] = Tmax in CD1 mouse at 10.757 mg/kg administered via oral gavage by LC-MS/MS method; assay type: ADME, organism-based; details: in vivo; procedure, shortened: as §1
[6] = AUC (0 to t) in CD1 mouse at 10.757 mg/kg administered via oral gavage by LC-MS/MS method; assay type: ADME, organism-based; details: in vivo; procedure, shortened: as §2
[7] = AUC (infinity) in CD1 mouse at 10.757 mg/kg administered via oral gavage by LC-MS/MS method; assay type: ADME, organism-based; parameters: dose 10.757 mg/kg, route oral, time infinity; details: in vivo, 10.76 mg/kg; procedure, shortened: as §2
[8] = Oral bioavailability in CD1 mouse at 10.757 mg/kg administered via gavage by LC-MS/MS method; assay type: ADME, organism-based; details: in vivo; procedure, shortened: as §2
Plasmodium yoelii = experiment: Schizontocidal activity against Plasmodium yoelii infected in CD1 mouse administered via oral gavage as qd for 4 days starting 1 hr post infection by YOYO-1 dye-based flow cytometric method; assay type: functional
Procedure, shortened: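 Blood schizontocidal activity was tested in a modified 4-day suppressive test in mice infected with P. yoelii. Four oral doses were given by gavage over four days.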

[9] = Volume of distribution in CD1 mouse at […], iv as bolus dose by LC-MS/MS method; assay type: ADME, organism-based; details: in vivo
[10] = Clearance in CD1 mouse at […], iv as bolus dose by LC-MS/MS method; assay type: ADME, organism-based; details: in vivo
[11] = Half life in CD1 mouse at […], iv as bolus dose by LC-MS/MS method; assay type: ADME, organism-based; details: in vivo
[12] = Cmax in CD1 mouse at 8.3 mg/kg administered via oral gavage by LC-MS/MS method; assay type: ADME, organism-based; parameters: dose 8.3 mg/kg, route oral; details: in vivo; procedure, shortened: as §2
[13] = Tmax in CD1 mouse at 8.3 mg/kg administered via oral gavage by LC-MS/MS method; assay type: ADME, organism-based; details: in vivo; procedure, shortened: as §1
[14] = AUC (0 to t) in CD1 mouse at 8.3 mg/kg administered via oral gavage by LC-MS/MS method; assay type: ADME, organism-based; details: in vivo; procedure, shortened: as §2
[15] = AUC (infinity) in CD1 mouse at 8.3 mg/kg administered via oral gavage by LC-MS/MS method; assay type: ADME, organism-based; parameters: dose 8.3 mg/kg, route oral, time infinity; details: in vivo; procedure, shortened: as §2
[16] = Oral bioavailability in CD1 mouse at 8.3 mg/kg administered via gavage by LC-MS/MS method; assay type: ADME, organism-based; details: in vivo; procedure, shortened: as §1
[17] = Volume of distribution in CD1 mouse at 0.211 mg/kg, iv as bolus dose by LC-MS/MS method; assay type: ADME, organism-based; details: in vivo; procedure, shortened: as §1
[18] = Clearance in CD1 mouse at 0.211 mg/kg, iv as bolus dose by LC-MS/MS method; assay type: ADME, organism-based; details: in vivo; procedure, shortened: as §2
[19] = Half life in CD1 mouse at 0.211 mg/kg, iv as bolus dose by LC-MS/MS method; assay type: ADME, organism-based; details: in vivo; procedure, shortened: as §2
[20] = Cmax in CD1 mouse at 8.366 mg/kg administered via oral gavage by LC-MS/MS method; assay type: ADME, organism-based; parameters: dose 8.366 mg/kg, route oral; details: in vivo; procedure, shortened: as §2
[21] = Tmax in CD1 mouse at 8.366 mg/kg administered via oral gavage by LC-MS/MS method; assay type: ADME, organism-based; details: in vivo; procedure, shortened: as §1
[22] = AUC (0 to t) in CD1 mouse at 8.366 mg/kg administered via oral gavage by LC-MS/MS method; assay type: ADME, organism-based; details: in vivo; procedure, shortened: as §2
[23] = AUC (infinity) in CD1 mouse at 8.366 mg/kg administered via oral gavage by LC-MS/MS method; assay type: ADME, organism-based; parameters: dose 8.366 mg/kg, route oral, time infinity; details: in vivo; procedure, shortened: as §2
[24] = Oral bioavailability in CD1 mouse at 8.366 mg/kg administered via gavage by LC-MS/MS method; assay type: ADME, organism-based; details: in vivo; procedure, shortened: as §1
[25] = Volume of distribution in CD1 mouse at 0.195 mg/kg, iv as bolus dose by LC-MS/MS method; assay type: ADME, organism-based; details: in vivo; procedure, shortened: as §1
[26] = Clearance in CD1 mouse at 0.195 mg/kg, iv as bolus dose by LC-MS/MS method; assay type: ADME, organism-based; details: in vivo; procedure, shortened: as §2
[27] = Half life in CD1 mouse at 0.195 mg/kg, iv as bolus dose by LC-MS/MS method; assay type: ADME, organism-based; details: in vivo; procedure, shortened: as §2
[28] = Cmax in CD1 mouse at 9.354 mg/kg administered via oral gavage by LC-MS/MS method; assay type: ADME, organism-based; parameters: dose 9.354 mg/kg, route oral; details: in vivo; procedure, shortened: as §2
[29] = Tmax in CD1 mouse at 9.354 mg/kg administered via oral gavage by LC-MS/MS method; assay type: ADME, organism-based; details: in vivo; procedure, shortened: as §1
[30] = AUC (0 to t) in CD1 mouse at 9.354 mg/kg administered via oral gavage by LC-MS/MS method; assay type: ADME, organism-based; details: in vivo; procedure, shortened: as §2
[31] = AUC (infinity) in CD1 mouse at 9.354 mg/kg administered via oral gavage by LC-MS/MS method; assay type: ADME, organism-based; parameters: dose 9.354 mg/kg, route oral, time infinity; details: in vivo; procedure, shortened: as §2
[32] = Oral bioavailability in CD1 mouse at 9.354 mg/kg administered via gavage by LC-MS/MS method; assay type: ADME, organism-based; details: in vivo; procedure, shortened: as §1

## Cc1[nH]c(C)c(-c2ccc(OCc3ccccc3C(F)(F)F)nc2)c(=O)c1Cl
Plasmodium falciparum
  IC50: 10 nM

## Cc1[nH]c(C)c(-c2ccc(-c3ccc(OC(F)(F)F)cc3)nc2)c(=O)c1Cl
Plasmodium falciparum
  IC50: 20 nM
Serum albumin
  fraction unbound: 0.04
[1]
  Vd: 0.85 L/kg
[2]
  clearance: 0.53 mL/min/kg
[3]
  half-life: 18.7 h
[4]
  Cmax: 2290 ng/mL
[5]
  Tmax: 10 h
[6]
  AUC(0-t): 167000 ng·h/mL
[7]
  AUC(0-inf): 187000 ng·h/mL
[8]
  bioavailability: 54.9%
Plasmodium yoelii
  ED50: 0.15 mg/kg

## Cc1[nH]c(CO)c(Cl)c(=O)c1-c1ccc(Oc2ccc(OC(F)(F)F)cc2)cc1
Plasmodium falciparum
  IC50: 133 nM

## Cc1[nH]c(C)c(-c2ccc(C#Cc3ccc(C(F)(F)F)cc3)nc2)c(=O)c1Br
Plasmodium falciparum
  IC50: 58 nM

## Cc1[nH]c(C)c(-c2ccc(OCc3ccc(OC(F)(F)F)cc3)nc2)c(=O)c1Cl
Plasmodium falciparum
  IC50: 14 nM
Serum albumin
  fraction unbound: 0.03
[9]
  Vd: 1.26 L/kg
[10]
  clearance: 2.74 mL/min/kg
[11]
  half-life: 5.32 h
[12]
  Cmax: 300 ng/mL
[13]
  Tmax: 6 h
[14]
  AUC(0-t): 5600 ng·h/mL
[15]
  AUC(0-inf): 5600 ng·h/mL
[16]
  bioavailability: 11%
Plasmodium yoelii
  ED50: 16.3 mg/kg

## Cc1[nH]c(C)c(-c2ccc(C#Cc3ccc(F)cc3F)nc2)c(=O)c1Cl
Plasmodium falciparum
  IC50: 472 nM

## Cc1[nH]c(C)c(-c2ccc(Oc3ccc(OC(F)(F)F)cc3)nc2)c(=O)c1Cl
Plasmodium falciparum
  IC50: 33 nM

## Cc1[nH]c(C)c(-c2ccc(-c3ccc(C#N)cc3)nc2)c(=O)c1Br
Plasmodium falciparum
  IC50: 329 nM

## Cc1[nH]c(C)c(-c2ccc(OCc3ccc(C(F)(F)F)cc3)nc2)c(=O)c1Cl
Plasmodium falciparum
  IC50: 5 nM

## Cc1[nH]c(C)c(-c2ccc(-c3ccc(C(F)(F)F)cc3Cl)nc2)c(=O)c1Cl
Plasmodium falciparum
  IC50: 2 nM
Serum albumin
  fraction unbound: 0.05
[17]
  Vd: 1.24 L/kg
[18]
  clearance: 1.11 mL/min/kg
[19]
  half-life: 12.8 h
[20]
  Cmax: 1690 ng/mL
[21]
  Tmax: 10 h
[22]
  AUC(0-t): 37400 ng·h/mL
[23]
  AUC(0-inf): 37500 ng·h/mL
[24]
  bioavailability: 30%
Plasmodium yoelii
  ED50: 0.33 mg/kg

## Cc1[nH]c(C)c(-c2ccc(-c3cccc(CO)c3)nc2)c(=O)c1Br
Plasmodium falciparum
  IC50: 324 nM

## Cc1[nH]c(C)c(-c2ccc(OCc3cccc(C(F)(F)F)c3)nc2)c(=O)c1Cl
Plasmodium falciparum
  IC50: 5 nM

## Cc1[nH]c(C)c(-c2ccc(-c3ccc(C(F)(F)F)cc3C(F)(F)F)nc2)c(=O)c1Br
Plasmodium falciparum
  IC50: 6 nM

## Cc1[nH]c(C)c(-c2ccc(-c3ccc(F)cc3)nc2)c(=O)c1Cl
Plasmodium falciparum
  IC50: 82 nM

## Cc1[nH]c(C)c(-c2ccc(OCc3cc(F)cc(F)c3)nc2)c(=O)c1Cl
Plasmodium falciparum
  IC50: 80 nM

## Cc1[nH]c(C)c(-c2ccc(OCc3cc(F)cc(F)c3)nc2)c(=O)c1Br
Plasmodium falciparum
  IC50: 40 nM

## Cc1[nH]c(C)c(-c2ccc(-c3ccccc3F)nc2)c(=O)c1Cl
Plasmodium falciparum
  IC50: 49 nM

## Cc1[nH]c(C)c(-c2ccc(CCc3cccc(C(F)(F)F)c3)nc2)c(=O)c1Cl
Plasmodium falciparum
  IC50: 7 nM

## Cc1[nH]c(C)c(-c2ccc(-c3ccc(F)cc3)nc2)c(=O)c1Br
Plasmodium falciparum
  IC50: 129 nM

## Cc1[nH]c(C)c(-c2ccc(-c3cccc(C(F)(F)F)c3)nc2)c(=O)c1Cl
Plasmodium falciparum
  IC50: 40 nM
Serum albumin
  fraction unbound: 0.05
[25]
  Vd: 0.68 L/kg
[26]
  clearance: 1.52 mL/min/kg
[27]
  half-life: 5.13 h
[28]
  Cmax: 2470 ng/mL
[29]
  Tmax: 3 h
[30]
  AUC(0-t): 39500 ng·h/mL
[31]
  AUC(0-inf): 39500 ng·h/mL
[32]
  bioavailability: 38.7%
Plasmodium yoelii
  ED50: 1.2 mg/kg

## Cc1[nH]c(C)c(-c2ccc(OCc3ccc(F)cc3)nc2)c(=O)c1Cl
Plasmodium falciparum
  IC50: 33 nM
